# Experimental data of several laboratories.
# Lines come from different studies, so protocols differ.
# Target: Mitogen-activated protein kinase 1 (MAPK1, Homo sapiens, UniProt P28482)
SMILES,observed,action,method,concentration,quantity,result
O=C1C=C(Nc2ccc(OCc3cn(Cc4ccccc4)nn3)cc2)C(=O)c2ccccc21,enzyme activity,inhibitor,radiometric,10 µM,inhibition,18%
Cc1cc(O)c(-c2ccc([C@@H](C)CN(C)C)cc2)c2c1[nH]c(=O)c1sccc12,enzyme activity,inhibitor,,0.1 µM,inhibition,6.8%
CC#CC(=O)N1CCC[C@H]1c1nc(-c2ccc(C(=O)Nc3ccccn3)cc2)c2c(N)nccn12,enzyme activity,inhibitor,,1 µM,inhibition,3%
COc1ccc2[nH]c3c4[nH]c5ccc(OC)cc5c4c4c(c3c2c1)C(=O)NC4=O,binding,,,1 µM,remaining binding,76%
COc1ccc2oc(-c3ccc4nc(N)oc4c3)c/c(=N\c3ccccc3NC(=O)CCN)c2c1,binding,,,1 µM,remaining binding,97%
C[C@H]1CC[C@H](n2c3cnccc3c3cnc(Nc4ccc5c(n4)CCN(C(=O)CO)C5)nc32)CC1,cell-free assay,,,1 µM,remaining signal,100%
C=CC(=O)N1CCC([C@@H]2CCNc3c(C(N)=O)c(-c4ccc(Oc5ccccc5)cc4)nn32)CC1,enzyme activity,inhibitor,,1 µM,inhibition,10%
C#Cc1cc(-c2cc(Nc3nc(N[C@@H](C)c4ccc(F)cn4)ncc3Cl)n[nH]2)ccc1C=O,enzyme activity,inhibitor,,0.2 µM,inhibition,10.4%
CCCCC(=O)Nc1ccc(-c2ccc3ncn(CCC)c(=O)c3c2)cn1,binding,,competition with immobilised ligand,0.5 µM,remaining binding,89%
